Data from ChEMBL document CHEMBL1926552, “Design and synthesis of simplified taxol analogs based on the T-Taxol bioactive conformation” (Bioorg Med Chem, 2011).
pIC50: −log10 of the molar value. Values after ≈ are worked out from the molar mass of the structure shown. Active and inactive are the calls of the source. No cut-off for these calls is given here.

What was measured:
Bos taurus [1] = species: Bos taurus; assay: Induction of bovine brain beta-tubulin polymerization at 8 uM using DAPI staining-based by fluorescence assay relative to control
In short: (§1)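 Bovine brain tubulin was loaded with 5 mM GDP in PME buffer (100 mM Pipes, 1 mM MgSO4, 2 mM EGTA, pH 6.9), then gel-filtered into PMED (PME plus 0.1 mM GDP). Tubulin (8 µM, just below critical concentration) with 10 µM DAPI was equilibrated at 37 °C. Ligand (8 or 60 µM) in DMSO (10% v/v final) was added to start the reaction. Fluorescence (ex 360, em 450 nm) was read to steady state against a DMSO-only control.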

Bos taurus [2] = species: Bos taurus; assay: Induction of bovine brain alpha-tubulin polymerization at 8 uM using DAPI staining-based by fluorescence assay relative to control; in short: as §1
Bos taurus [3] = species: Bos taurus; assay: Induction of bovine brain beta-tubulin assembly assessed as prevention of temperature-induced microtubule disassembly at 15 uM at 4 degC by absorption spectrophotometric analysis relative to control
In short: (§2)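 Bovine brain tubulin, 15 µM final, in PMEG buffer (100 mM Pipes, 1 mM MgSO4, 2 mM EGTA, 1 mM GTP, pH 6.9), equilibrated to 37 °C and baseline recorded. Ligand (15 or 60 µM) added, and assembly followed as light scattering at OD 350 nm. The sample was then cooled to 4 °C to follow disassembly. DMSO was 10% v/v final; the control had tubulin plus DMSO only.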

Bos taurus [4] = species: Bos taurus; assay: Induction of bovine brain alpha-tubulin assembly assessed as prevention of temperature-induced microtubule disassembly at 15 uM at 4 degC by absorption spectrophotometric analysis relative to control; in short: as §2
Bos taurus [5] = species: Bos taurus; assay: Induction of bovine brain beta-tubulin assembly assessed as increase in formed microtubule concentration at 15 uM at 37 degC by absorption spectrophotometric analysis relative to control; in short: as §2
Bos taurus [6] = species: Bos taurus; assay: Induction of bovine brain alpha-tubulin assembly assessed as increase in formed microtubule concentration at 15 uM at 37 degC by absorption spectrophotometric analysis relative to control; in short: as §2
Bos taurus [7] = species: Bos taurus; assay: Induction of bovine brain beta-tubulin assembly assessed as prevention of temperature-induced microtubule disassembly at 60 uM at 4 degC by absorption spectrophotometric analysis relative to control; in short: as §2
Bos taurus [8] = species: Bos taurus; assay: Induction of bovine brain alpha-tubulin assembly assessed as prevention of temperature-induced microtubule disassembly at 60 uM at 4 degC by absorption spectrophotometric analysis relative to control; in short: as §2
Bos taurus [9] = species: Bos taurus; assay: Induction of bovine brain beta-tubulin assembly assessed as increase in formed microtubule concentration at 60 uM at 37 degC by absorption spectrophotometric analysis relative to control; in short: as §2
Bos taurus [10] = species: Bos taurus; assay: Induction of bovine brain alpha-tubulin assembly assessed as increase in formed microtubule concentration at 60 uM at 37 degC by absorption spectrophotometric analysis relative to control; in short: as §2
A2780 = assay: Antiproliferative activity against human A2780 cells after 2 days by alamar blue assay; format: functional, cell-based; settings: A2780, 48 h
[11] = Solubility of the compound in buffer containing 10% DMSO; format: physicochemical
Bos taurus [12] = species: Bos taurus; assay: Induction of bovine brain alpha-tubulin polymerization at 60 uM using DAPI staining-based by fluorescence assay relative to control; in short: as §1
Bos taurus [13] = species: Bos taurus; assay: Induction of bovine brain beta-tubulin polymerization at 60 uM using DAPI staining-based by fluorescence assay relative to control; in short: as §1

Structure (SMILES) | Activity (Bos taurus [1]) | Activity (Bos taurus [2]) | Activity (Bos taurus [3]) | Activity (Bos taurus [4]) | Activity (Bos taurus [5]) | Activity (Bos taurus [6]) | Activity (Bos taurus [7]) | Activity (Bos taurus [8]) | Activity (Bos taurus [9]) | Activity (Bos taurus [10]) | pIC50 (A2780) | solubility [11] [µM] | Activity (Bos taurus [12]) | Activity (Bos taurus [13])
O=C(N[C@H]1c2ccccc2OCC/C=C/COc2cccc3c2[C@H](OC(=O)c2ccccc2)[C@@H]2C[C@@H](CN2C3)OC(=O)[C@@H]1O)c1ccccc1 |  |  |  |  |  |  | Active | Active | Active | Active | 5.35 | 60 (≈ 40.5 µg/mL) | inactive | inactive
O=C(N[C@H]1c2ccccc2OC/C=C/COc2cccc3c2[C@H](OC(=O)c2ccccc2)[C@@H]2C[C@@H](CN2C3)OC(=O)[C@@H]1O)c1ccccc1 |  |  |  |  |  |  | Active | Active | Active | Active | 5.39 | 60 (≈ 39.6 µg/mL) | inactive | inactive
C=CCCOc1ccccc1[C@H](NC(=O)c1ccccc1)[C@@H](O)C(=O)O[C@H]1C[C@H]2[C@@H](OC(=O)c3ccccc3)c3c(cccc3OCC=C)CN2C1 |  |  |  |  |  |  | Active | Active | Active | Active | 5.24 | 60 (≈ 42.2 µg/mL) | inactive | inactive
C=CCOc1ccccc1[C@H](NC(=O)c1ccccc1)[C@@H](O)C(=O)O[C@H]1C[C@H]2[C@@H](OC(=O)c3ccccc3)c3c(cccc3OCC=C)CN2C1 |  |  |  |  |  |  | Active | Active | Active | Active | 5.08 | 60 (≈ 41.3 µg/mL) | inactive | inactive

Next, values leading:

Activity (Bos taurus [1]) | Activity (Bos taurus [2]) | Activity (Bos taurus [3]) | Activity (Bos taurus [4]) | Activity (Bos taurus [5]) | Activity (Bos taurus [6]) | Activity (Bos taurus [7]) | Activity (Bos taurus [8]) | Activity (Bos taurus [9]) | Activity (Bos taurus [10]) | pIC50 (A2780) | solubility [11] [µM] | Activity (Bos taurus [12]) | Activity (Bos taurus [13]) | Structure (SMILES)
inactive | inactive | Active | Active | Active | Active |  |  |  |  |  |  |  |  | CC(=O)O[C@H]1C(=O)[C@@]2(C)[C@H]([C@H](OC(=O)c3ccccc3)[C@]3(O)C[C@H](OC(=O)[C@H](O)[C@@H](NC(=O)c4ccccc4)c4ccccc4)C(C)=C1C3(C)C)[C@]1(OC(C)=O)CO[C@@H]1C[C@@H]2O
 |  |  |  |  |  | Active | Active | Active | Active | 5.33 | 60 (≈ 40.4 µg/mL) | inactive | inactive | C=CCOc1cccc2c1[C@H](OC(=O)c1ccccc1)[C@@H]1C[C@H](OC(=O)[C@H](O)[C@@H](NC(=O)c3ccccc3)c3ccccc3CC=C)CN1C2
 |  |  |  |  |  | Active | Active | Active | Active | 5.40 | 60 (≈ 38.7 µg/mL) | inactive | inactive | O=C(N[C@H]1c2ccccc2C/C=C/COc2cccc3c2[C@H](OC(=O)c2ccccc2)[C@@H]2C[C@@H](CN2C3)OC(=O)[C@@H]1O)c1ccccc1
 |  |  |  |  |  | Active | Active | Active | Active | 5.29 | 60 (≈ 38.7 µg/mL) | inactive | inactive | O=C(N[C@H]1c2ccccc2C/C=C/COc2cccc3c2[C@@H](OC(=O)c2ccccc2)[C@@H]2C[C@@H](CN2C3)OC(=O)[C@@H]1O)c1ccccc1
 |  |  |  |  |  | Active | Active | Active | Active | 4.62 | 60 (≈ 40.4 µg/mL) | inactive | inactive | C=CCOc1cccc2c1[C@@H](OC(=O)c1ccccc1)[C@@H]1C[C@H](OC(=O)[C@H](O)[C@@H](NC(=O)c3ccccc3)c3ccccc3CC=C)CN1C2
